From article PMC4403237 (European journal of medicinal chemistry, 2014)

Experiments:
[1] = test system: HL-60 human leukemia cell line; test: MTT cell viability assay, HL-60; format: cell-based; conditions: HL-60, 48 h, read-out: IC50 HL-60
How it was run: (§1)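 Logarithmically growing cells were used: HL-60 and NCI-H460 in RPMI-1640 with 10% FBS and L-glutamine; Hep3B in DMEM/F12 with 10% FBS; Detroit 551 in DMEM with 10% FBS and L-glutamine. Cells were exposed to a range of test compound concentrations or DMSO vehicle for 48 h at 37 °C, then incubated with MTT (1 mg/mL in PBS) for 2 h. Absorbance was read at 570 nm, corrected at 630 nm.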

[2] = test system: Hep3B human hepatoma cell line; test: MTT cell viability assay, Hep3B; format: cell-based; conditions: 48 h, read-out: IC50 Hep3B
How it was run: as §1

[3] = test system: NCI-H460 non-small cell lung cancer cell line; test: MTT cell viability assay, NCI-H460; format: cell-based; conditions: Homo sapiens, NCI-H460, 48 h, read-out: IC50 NCI-H460
How it was run: as §1

[4] = test system: Detroit 551 human skin fibroblast cell line; test: MTT cell viability assay, Detroit 551; format: cell-based; conditions: Detroit 551, 48 h, read-out: IC50 Detroit551
How it was run: as §1

[5] = test system: Hep3B xenograft; test: Hep3B xenograft nude mice model; format: in vivo, Balb/c nude mice
How it was run: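 Male Balb/c nude mice (4–6 weeks, 18–20 g, SPF) received 2 × 10^6 Hep3B cells s.c. in the right flank. At tumor volume >100 mm3 (day 0), mice were grouped (n = 8). The water-soluble phosphate prodrug was given i.v. at 10, 20 or 40 mg/kg, five days/week for 3 weeks; doxorubicin i.v. served as reference. Tumor size (length × width² × 0.5) and body weight were recorded every 7 days to day 21; T/C was calculated.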

[6] = test system: NCI-60 human cancer cell line panel; test: NCI-60 human cancer cell line panel screen; format: cell-based; conditions: NCI-60 panel mean
[7] = test system: K562 leukemia; test: NCI-60 screen, K562; format: cell-based, human
[8] = test system: SR leukemia; test: NCI-60 screen, SR; format: cell-based, human
[9] = test system: NCI-H522 non-small cell lung cancer; test: NCI-60 screen, NCI-H522; format: cell-based, human; conditions: NCI-522 non-small cell lung cancer
[10] = test system: SW-620 colon cancer; test: NCI-60 screen, SW-620; format: cell-based, human
[11] = test system: M14 melanoma; test: NCI-60 screen, M14; format: cell-based, human
[12] = test system: MDA-MB-435 melanoma; test: NCI-60 screen, MDA-MB-435; format: cell-based, human
[13] = test system: Hep3B cells; test: Cell cycle distribution by flow cytometry in Hep3B cells; format: cell-based, human; conditions: 24 h
How it was run: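 Hep3B cells were treated for 24 h with DMSO vehicle, test compound at 0.1, 0.3, 1 or 3 μM, or 1 μM reference antimitotics (vinblastine, colchicine, paclitaxel). Cells were stained with propidium iodide and analysed by flow cytometry. Data are mean ± SEM of three independent experiments.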

[14] = test system: Hep3B cells; test: Western blot of caspase and PARP cleavage in Hep3B cells; format: cell-based, human; conditions: 48 h treatment
[15] = test system: Hep3B cells; test: In vivo; format: cell-based, human; conditions: 1 μM, 24 h
How it was run: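 Hep3B cells were treated for 24 h with DMSO vehicle, 1 μM test compound, or 1 μM reference antimitotics. Cells were washed in ice-cold PBS and lysed 5 min at 37 °C in hypotonic buffer (20 mM Tris-HCl pH 6.8, MgCl2, EGTA, 0.5% IGEPAL, protease inhibitors), then spun 15,000 ×g for 10 min at 25 °C. Supernatant (soluble) and sonicated pellet (polymerized) fractions were western-blotted for α-tubulin, β-tubulin and β-actin.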

| IC50 [1] [nM] | IC50 [2] [nM] | IC50 [3] [nM] | Structure (SMILES) | IC50 [4] [nM] | further results |
| --- | --- | --- | --- | --- | --- |
| 30 | 130 | 180 | COc1cccc(-c2cc(=O)c3c(C)ccnc3[nH]2)c1 [6a, 2-(3-Methoxyphenyl)-5-methyl-1,8-naphthyridin-4(1H)-one] | > 5000 |  |
| 20 | 20 | 50 | COc1cnc2[nH]c(-c3cccc(F)c3)cc(=O)c2c1 [6g, 2-(3-Fluorophenyl)-6-methoxy-1,8-naphthyridin-4(1H)-one] | > 10000 |  |
| 330 | 730 | 750 | COc1cccc(-c2cc(=O)c3c(C)cc(C)nc3[nH]2)c1 [6c, 2-(3-Methoxyphenyl)-5,7-dimethyl-1,8-naphthyridin-4(1H)-one] | > 50000 |  |
| 40 | 90 | 160 | COc1cnc2[nH]c(-c3csc4ccccc34)cc(=O)c2c1 [6i, 2-(Benzo[b]thiophen-3-yl)-6-methoxy-1,8-naphthyridin-4(1H)-one] | > 10000 |  |
|  |  |  | Cc1ccnc2[nH]c(-c3cccc(OP(=O)(O)O)c3)cc(=O)c12 [compound 11, 3-(5-Methyl-4-oxo-1,4-dihydro-1,8-naphthyridin-2-yl)phenyl dihydrogen phosphate] |  | Hep3B inhibitory activity compared with doxorubicin ([5]; i.v. 20 mg/kg): exceeded that of 5 mg/kg doxorubicin; Hep3B tumor weight ([5]; i.v. 40 mg/kg): 78.6 % of the control; body weight changes ([5]; i.v. 10, 20, 40 mg/kg, during antitumor evaluation): no significant body weight changes; inhibition of Hep3B tumor growth ([5]; i.v. 10, 20 and 40 mg/kg/day, five days per week, three weeks): dose- and time-dependent inhibition of Hep3B tumor growth |
| 40 | 50 | 850 | COc1cnc2[nH]c(-c3cccc4ccccc34)cc(=O)c2c1 [6h, 6-Methoxy-2-(naphthalen-1-yl)-1,8-naphthyridin-4(1H)-one] | > 25000 |  |
| 290 | 680 | 1300 | Cc1cc(C)c2c(=O)cc(-c3cccc(O)c3)[nH]c2n1 [7c, 2-(3-Hydroxyphenyl)-5,7-dimethyl-1,8-naphthyridin-4(1H)-one] | > 100000 |  |
| 60 | 120 | 140 | COc1cccc(-c2cc(=O)c3cc(C)cnc3[nH]2)c1 [6b, 2-(3-Methoxyphenyl)-6-methyl-1,8-naphthyridin-4(1H)-one] | > 2500 |  |
| 110 | 340 | 200 | O=c1cc(-c2cccc(O)c2)[nH]c2ncc(Cl)cc12 [7d, 6-Chloro-2-(3-hydroxyphenyl)-1,8-naphthyridin-4(1H)-one] | > 100000 |  |
| 2 | 500 | 5 | CC(=O)O[C@H]1C(=O)[C@@]2(C)[C@H]([C@H](OC(=O)c3ccccc3)[C@]3(O)C[C@H](OC(=O)[C@H](O)[C@@H](NC(=O)c4ccccc4)c4ccccc4)C(C)=C1C3(C)C)[C@]1(OC(C)=O)CO[C@@H]1C[C@@H]2O [Taxol, reference compound] |  |  |
| 30 | 100 | 100 | COc1cccc(-c2cc(=O)c3cc(Cl)cnc3[nH]2)c1 [6d, 6-Chloro-2-(3-methoxyphenyl)-1,8-naphthyridin-4(1H)-one] | > 50000 |  |
| 820 | 1820 | 2480 | O=c1cc(-c2cccc(F)c2)[nH]c2nccc(O)c12 [7f, 2-(3-Fluorophenyl)-5-hydroxy-1,8-naphthyridin-4(1H)-one] | > 100000 |  |
| 30 | 170 | 200 | Cc1ccnc2[nH]c(-c3cccc(O)c3)cc(=O)c12 [7a, 2-(3-Hydroxyphenyl)-5-methyl-1,8-naphthyridin-4(1H)-one] | > 50000 | average logGI50 (MID) [6]: −6.30; logGI50 [7]: less than −7.00; logGI50 [8]: less than −7.00; logGI50 [9]: less than −7.00; logGI50 [10]: less than −7.00; logGI50 [11]: less than −7.00; logGI50 [12]: less than −7.00; cell population at G2/M phase ([13]; 0.1-3 μM): significant cell population accumulation at G2/M phase in a concentration-dependent manner; sub-G1 phase population [13]: predominant increase in sub-G1 phase; cleavage of caspases and PARP [14]: concentration-dependent increase in the cleavage of caspase-8, -9, -3, and PARP; tubulin content in cytoskeleton (polymerized) fraction [15]: decreased both α-tubulin and β-tubulin contents in the cytoskeleton fraction |
| 480 | 460 | 1340 | O=c1cc(-c2cccc3ccccc23)[nH]c2ncc(O)cc12 [7h, 6-Hydroxy-2-(naphthalen-1-yl)-1,8-naphthyridin-4(1H)-one] | > 100000 |  |
| 80 | 440 | 450 | Cc1cnc2[nH]c(-c3cccc(O)c3)cc(=O)c2c1 [7b, 2-(3-Hydroxyphenyl)-6-methyl-1,8-naphthyridin-4(1H)-one] | > 2500 |  |
| 80 | 160 | 860 | O=c1cc(-c2cccc(F)c2)[nH]c2ncc(O)cc12 [7g, 2-(3-Fluorophenyl)-6-hydroxy-1,8-naphthyridin-4(1H)-one] | > 100000 |  |
| 140 | 380 | 700 | O=c1cc(-c2cccc(O)c2)[nH]c2ncc(F)cc12 [7e, 6-Fluoro-2-(3-hydroxyphenyl)-1,8-naphthyridin-4(1H)-one] | > 100000 |  |
| 70 | 200 | 240 | COc1cccc(-c2cc(=O)c3cc(F)cnc3[nH]2)c1 [6e, 6-Fluoro-2-(3-methoxyphenyl)-1,8-naphthyridin-4(1H)-one] | > 5000 |  |
| 570 | 1070 | 390 | O=c1cc(-c2csc3ccccc23)[nH]c2ncc(O)cc12 [7i, 2-(Benzo[b]thiophen-3-yl)-6-hydroxy-1,8-naphthyridin-4(1H)-one] | 10000 |  |
